pKd, pKi: −log10 of the molar value.
What was measured:
[1] = molecular target: Neuronal acetylcholine receptor subunit alpha-7 (Rattus norvegicus, UniProt Q05941); test: Displacement of [125I]alpha-bungarotoxin from alpha7 nAchR in rat frontal cortices
Outline: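 Competition binding against [125I]-α-bungarotoxin as reference radioligand at α7 nAChR. IC50 read graphically for each compound, then converted to Ki.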

[2] = molecular target: Neuronal acetylcholine receptor; alpha4/beta2 (Homo sapiens, UniProt P17787+P43681); test: Displacement of [3H]cytisine from human recombinant alpha4beta2 nicotinic receptor expressed in SH-SY5Y cells after 120 mins by scintillation counting; format: cell-based
Sequence of Neuronal acetylcholine receptor; alpha4/beta2 (P17787 whole entry): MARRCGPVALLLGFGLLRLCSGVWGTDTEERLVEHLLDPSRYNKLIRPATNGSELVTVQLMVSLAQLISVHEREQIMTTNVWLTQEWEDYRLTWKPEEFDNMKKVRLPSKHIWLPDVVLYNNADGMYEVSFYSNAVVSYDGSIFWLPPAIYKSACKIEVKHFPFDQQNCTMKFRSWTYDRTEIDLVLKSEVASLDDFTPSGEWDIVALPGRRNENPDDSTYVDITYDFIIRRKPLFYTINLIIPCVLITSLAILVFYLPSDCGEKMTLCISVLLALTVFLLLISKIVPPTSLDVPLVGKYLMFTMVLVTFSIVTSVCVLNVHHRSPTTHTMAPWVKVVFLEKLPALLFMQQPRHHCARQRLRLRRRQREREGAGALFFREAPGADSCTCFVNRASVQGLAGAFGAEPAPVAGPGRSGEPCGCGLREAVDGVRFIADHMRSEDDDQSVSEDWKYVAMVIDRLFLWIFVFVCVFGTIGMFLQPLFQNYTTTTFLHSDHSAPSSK
Sequence of Neuronal acetylcholine receptor; alpha4/beta2 (P43681 whole entry): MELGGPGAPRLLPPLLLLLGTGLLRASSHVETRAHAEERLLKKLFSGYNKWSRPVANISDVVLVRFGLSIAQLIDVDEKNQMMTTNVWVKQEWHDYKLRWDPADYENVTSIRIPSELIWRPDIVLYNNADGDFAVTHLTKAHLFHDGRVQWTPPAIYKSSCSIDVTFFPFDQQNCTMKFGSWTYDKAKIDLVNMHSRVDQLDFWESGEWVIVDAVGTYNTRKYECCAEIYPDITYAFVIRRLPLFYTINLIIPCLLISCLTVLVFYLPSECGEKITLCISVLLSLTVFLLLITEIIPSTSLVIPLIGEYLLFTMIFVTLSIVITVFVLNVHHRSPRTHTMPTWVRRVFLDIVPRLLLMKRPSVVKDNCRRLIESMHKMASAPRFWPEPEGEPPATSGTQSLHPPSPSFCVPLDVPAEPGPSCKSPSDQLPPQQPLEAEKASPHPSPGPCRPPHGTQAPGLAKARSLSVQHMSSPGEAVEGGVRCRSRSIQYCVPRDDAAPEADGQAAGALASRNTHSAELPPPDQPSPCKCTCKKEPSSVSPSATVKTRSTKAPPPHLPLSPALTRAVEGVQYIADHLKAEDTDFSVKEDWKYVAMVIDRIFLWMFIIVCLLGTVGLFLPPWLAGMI
Outline: (§1)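 Selectivity binding run by an outside contract lab on cells transfected with the human recombinant receptor. Reference radioligands: [3H]cytisine for α4β2 and [3H]BRL 43694 for 5-HT3.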

[3] = molecular target: T1, 5-hydroxytryptamine receptor 3A (Homo sapiens, UniProt P46098); test: Displacement of [3H]BRL 43694 from human 5-HT3 receptor expressed in CHO cells after 120 mins by scintillation counting; format: cell-based; outline: as §1
T1 sequence (P46098 whole entry): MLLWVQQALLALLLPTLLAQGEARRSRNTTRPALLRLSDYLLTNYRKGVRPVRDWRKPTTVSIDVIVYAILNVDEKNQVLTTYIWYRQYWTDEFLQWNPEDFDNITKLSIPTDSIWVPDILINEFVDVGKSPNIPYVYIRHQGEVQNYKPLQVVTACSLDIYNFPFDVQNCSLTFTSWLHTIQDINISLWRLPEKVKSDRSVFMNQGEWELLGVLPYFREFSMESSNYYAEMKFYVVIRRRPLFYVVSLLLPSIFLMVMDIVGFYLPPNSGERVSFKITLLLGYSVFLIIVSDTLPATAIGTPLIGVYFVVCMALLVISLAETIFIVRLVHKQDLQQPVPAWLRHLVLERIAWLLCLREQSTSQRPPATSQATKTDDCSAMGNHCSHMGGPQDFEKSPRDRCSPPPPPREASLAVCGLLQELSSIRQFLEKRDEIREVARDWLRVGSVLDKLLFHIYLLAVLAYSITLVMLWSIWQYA

Sequence of Neuronal acetylcholine receptor subunit alpha-7 (Q05941 whole entry): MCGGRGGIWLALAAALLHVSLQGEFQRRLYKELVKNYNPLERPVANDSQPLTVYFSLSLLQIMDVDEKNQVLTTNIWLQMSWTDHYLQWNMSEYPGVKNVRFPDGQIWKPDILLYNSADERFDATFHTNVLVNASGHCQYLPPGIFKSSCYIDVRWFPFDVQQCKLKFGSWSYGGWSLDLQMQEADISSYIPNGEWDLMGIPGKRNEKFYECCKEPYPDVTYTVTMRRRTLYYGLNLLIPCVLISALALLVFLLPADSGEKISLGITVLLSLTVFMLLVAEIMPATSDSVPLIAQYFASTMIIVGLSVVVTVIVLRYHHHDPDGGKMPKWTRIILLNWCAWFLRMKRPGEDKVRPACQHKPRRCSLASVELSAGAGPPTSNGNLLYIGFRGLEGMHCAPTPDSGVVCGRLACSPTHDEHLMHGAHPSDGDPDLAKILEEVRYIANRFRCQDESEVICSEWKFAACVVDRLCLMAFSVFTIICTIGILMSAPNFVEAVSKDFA

| Structure (SMILES) | pKi [1] | also measured |
| --- | --- | --- |
| c1cc(-c2cn([C@H]3CN4CCC3CC4)nn2)ccn1 | 6.85 | – |
| OCc1ccc(-c2cn([C@H]3CN4CCC3CC4)nn2)cc1 | 8.00 | – |
| COc1ccccc1-c1cn([C@H]2CN3CCC2CC3)nn1 | 6.95 | – |
| COc1cccc(-c2cn([C@H]3CN4CCC3CC4)nn2)c1 | – | pKi [2]: 6.00; pKi [3]: 8.52 |
| c1cc2cc(-c3cn(C4CN5CCC4CC5)nn3)ccc2[nH]1 (stereo not drawn) | – | pKd [1]: 6.92; pKi [2]: 6.12; pKi [3]: 7.28 |
| OC1(c2cn(-c3ccc(Br)cc3)nn2)CN2CCC1CC2 (stereo not drawn) | < 6.00 | – |
| OCCOc1ccc(-c2cn([C@H]3CN4CCC3CC4)nn2)cc1 | 6.67 | – |
| COc1ccc(-c2cn([C@H]3CN4CCC3CC4)nn2)cc1 | 7.96 | – |
| c1cc2cc(-c3cn([C@H]4CN5CCC4CC5)nn3)ccc2o1 | – | pKi [2]: 6.00; pKi [3]: 8.52 |
| Fc1ccc(-c2cn([C@H]3CN4CCC3CC4)nn2)cc1 | 7.82 | – |
| O=C(N[C@@H]1CN2CCC1CC2)c1cc2ccoc2cn1 | 8.90 | – |
| COCOCCOc1ccc(-c2cn([C@H]3CN4CCC3CC4)nn2)cc1 | 6.65 | – |
| COc1ccc(-n2cc(C3(F)CN4CCC3CC4)nn2)cc1 (stereo not drawn) | < 6.00 | – |
| O=C(N[C@H]1CN2CCC1CC2)c1ccc(Cl)cc1 [PNU-282987] | 7.77 | – |
| OCCc1ccc(-c2cn([C@H]3CN4CCC3CC4)nn2)cc1 | 6.89 | – |
| FCCOc1ccc(-c2cn([C@H]3CN4CCC3CC4)nn2)cc1 | 6.72 | – |
| FCc1ccc(-c2cn([C@H]3CN4CCC3CC4)nn2)cc1 | 7.68 | – |
| COc1ccc(-n2cc(C3(O)CN4CCC3CC4)nn2)cc1 (stereo not drawn) | < 6.00 | – |
| FCCc1ccc(-c2cn([C@H]3CN4CCC3CC4)nn2)cc1 | 6.64 | – |

— ChEMBL document CHEMBL3745708, “Design of α7 nicotinic acetylcholine receptor ligands using the (het)Aryl-1,2,3-triazole core: Synthesis, in vitro evaluation and SAR studies” (Eur J Med Chem, 2016)
